Test results published in ChEMBL document CHEMBL4024790 (J Med Chem, 2018).
Activity calls are given as the source filed them. The calls are words filed in the database; no cut-off is given here.

What was measured:
Rattus norvegicus [1] = assay: Toxicity in rat assessed as effect on vasculature at 5 to 250 mg/kg/day, po up to 15 days by microscopic method; format: organism-based; conditions: in vivo, 360 h
[2] = Terminal half life in beagle dog at 5 mg/kg, po administered via gavage by LC-MS/MS analysis; format: ADME, organism-based, Canis lupus familiaris; conditions: in vivo, read-out: beta t1/2 (converted)
Canis familiaris = organism: Canis familiaris; assay: Toxicity in dog assessed as effect on vasculature up to 1 month by microscopic method; design: species or system Canis lupus familiaris; conditions: in vivo
Cytochrome P450 2C9 = Cytochrome P450 2C9 (Homo sapiens, UniProt P11712); assay: Time-dependant inhibition of recombinant human CYP2C9; format: ADME; conditions: recombinant enzyme
Cytochrome P450 2C9, sequence (P11712 whole entry): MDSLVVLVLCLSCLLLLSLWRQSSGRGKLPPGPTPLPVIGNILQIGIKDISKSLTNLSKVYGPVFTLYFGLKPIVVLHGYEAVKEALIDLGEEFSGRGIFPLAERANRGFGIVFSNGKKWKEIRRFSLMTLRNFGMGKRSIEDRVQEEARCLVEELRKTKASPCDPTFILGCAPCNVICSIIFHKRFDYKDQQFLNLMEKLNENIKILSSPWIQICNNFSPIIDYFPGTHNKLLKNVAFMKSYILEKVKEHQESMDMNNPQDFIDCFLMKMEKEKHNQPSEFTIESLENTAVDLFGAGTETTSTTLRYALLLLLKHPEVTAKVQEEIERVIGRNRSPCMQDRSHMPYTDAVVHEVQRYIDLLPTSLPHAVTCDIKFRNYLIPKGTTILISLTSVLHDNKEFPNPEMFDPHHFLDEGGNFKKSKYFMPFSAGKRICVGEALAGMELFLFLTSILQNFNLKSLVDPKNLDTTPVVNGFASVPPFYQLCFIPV

[3] = Volume of distribution at steady state in Wistar Han rat at 1 mg/kg, iv by LC-MS/MS analysis; format: ADME, organism-based; conditions: in vivo, read-out: Vdss
How it was run: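 Male Wistar-Han rats got a single IV dose as a solution in 20% (w/v) sulfobutyl ether β-cyclodextrin with hydrochloric acid, at 1 mL/kg. Blood was drawn into K2EDTA via carotid artery cannula at set times from 2 min to 24 h. Plasma was protein-precipitated with acetonitrile plus internal standard and quantified by LC-MS/MS with positive electrospray, standard curve 0.61 to 625 ng/mL.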

[4] = Ratio of unbound brain concentration to unbound plasma concentration in po dosed Cynomolgus monkey; format: ADME, organism-based, Macaca fascicularis; conditions: brain and plasma, read-out: K(p,uu,brain)
Rattus norvegicus [5] = assay: Antipsychotic activity in Long Evans rat at 0.32 to 3.2 mg/kg, sc by conditioned avoidance responding assay; format: functional, organism-based
How it was run: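 Rats dosed SC at 0.32, 1.0 and 3.2 mg/kg; conditioned avoidance responding also run in combination with risperidone 0.032 mg/kg.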

Mus musculus [6] = organism: Mus musculus; assay: Increase in cGMP level in CD-1 mouse brain hippocampus assessed as unbound brain concentration required to show the effect by immunoassay; format: functional
How it was run: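 CD-1 mice dosed SC (solution in 20% SBE-β-CD with 2 molar equivalents 1N HCl, 1 mL/kg); euthanized by focused microwave irradiation of brain; cortex, striatum, hippocampus homogenized in 0.5 N HCl, centrifuged; cyclic nucleotides in supernatant by enzyme immunoassay. Unbound brain exposure from satellite animals; dose-response and time-course data combined with linear model; one-way ANOVA with Fisher's PLSD.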

[7] = Drug metabolism in dog hepatocytes assessed as 3-(7-methyl-5-(1-methyl-5-(5-(trifluoromethyl)pyridin-2-yl)-1H-pyrazol-4-yl)imidazo[1,5-f][1,2,4]triazin-4-ylamino)propanoic acid formation at 1 to 50 uM after 1 hr by LC-MS/MS analysis; format: ADME, cell-based, Canis lupus familiaris, Hepatocyte
How it was run: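 Rat, dog or human liver microsomes or hepatocytes (P450 0.35–0.5 µM final) incubated with compound at 1, 10 or 50 µM in 100 mM phosphate buffer with 1 mM NADP regenerating system, 37°C for 1 h; quenched with 4 volumes acetonitrile, centrifuged, supernatant evaporated, reconstituted in 5% aqueous acetonitrile and analysed by reversed-phase LC.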

[8] = Volume of distribution at steady state in beagle dog at 0.3 mg/kg, iv by LC-MS/MS analysis; format: ADME, organism-based, Canis lupus familiaris; conditions: in vivo, read-out: Vdss
How it was run: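 Beagle dogs got a single IV dose as a solution in 20% (w/v) sulfobutyl ether β-cyclodextrin with hydrochloric acid, at 0.4 mL/kg. Blood was drawn into K3EDTA via carotid artery cannula at set times from 2 min to 24 h. Plasma was acetonitrile-precipitated with internal standard and measured by LC-MS/MS with positive electrospray, standard curve 0.61 to 1250 ng/mL.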

Mus musculus [9] = organism: Mus musculus; assay: Increase in cGMP level in CD-1 mouse brain striatum assessed per nM of unbound brain concentration by immunoassay; format: functional
How it was run: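 CD-1 mice given compound; brains fixed by focused microwave irradiation, and cortex, striatum and hippocampus dissected and homogenized in 0.5 N HCl, then centrifuged. cGMP in the supernatant measured by enzyme immunoassay. Unbound brain concentration taken from satellite animals. Dose-response and time-course data combined, and a linear Cbu–cGMP model fitted. The Cbu E50 is the projected Cbu giving a 50% rise in cGMP. Statistics by one-way ANOVA with Fisher's PLSD, p<0.05.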

Rattus norvegicus [10] = assay: Reversal of ketamine-induced working memory deficit in Long Evans rat assessed as unbound brain concentration required to show effect at 0.1 mg/kg, sc by radial arm maze assay; format: functional, organism-based
How it was run: (§1)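 Rats trained in a radial arm maze working-memory task, with deficit induced by ketamine. Compound dosed sc; errors compared with vehicle + ketamine. N = 20–23 per group, Hochberg test. Cbu at the tested doses estimated from satellite pharmacokinetic animals.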

Rattus norvegicus [11] = assay: Reversal of ketamine-induced working memory deficit in Long Evans rat assessed as unbound brain concentration required to show effect at 0.32 mg/kg, sc by radial arm maze assay; format: functional, organism-based; how it was run: as §1
Cytochrome P450 2B6 = biological target: T1, Cytochrome P450 2B6 (Homo sapiens, UniProt P20813); assay: Inhibition of recombinant human CYP2B6; format: ADME; conditions: recombinant enzyme
T1 sequence (P20813 whole entry): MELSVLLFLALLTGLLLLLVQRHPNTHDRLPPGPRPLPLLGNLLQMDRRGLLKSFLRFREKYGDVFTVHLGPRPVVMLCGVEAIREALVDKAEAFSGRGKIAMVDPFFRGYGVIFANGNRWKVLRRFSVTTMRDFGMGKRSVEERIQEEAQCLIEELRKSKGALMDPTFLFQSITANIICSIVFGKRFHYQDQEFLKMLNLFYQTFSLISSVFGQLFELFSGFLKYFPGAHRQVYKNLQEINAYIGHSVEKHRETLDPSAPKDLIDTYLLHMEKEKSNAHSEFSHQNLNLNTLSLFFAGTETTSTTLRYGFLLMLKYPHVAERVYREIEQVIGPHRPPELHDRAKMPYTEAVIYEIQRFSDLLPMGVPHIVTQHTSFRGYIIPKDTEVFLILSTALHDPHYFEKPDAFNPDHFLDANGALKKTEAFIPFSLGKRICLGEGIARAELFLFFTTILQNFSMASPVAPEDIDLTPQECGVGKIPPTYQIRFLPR

Mus musculus [12] = assay: In vivo effect on phosphorylated CREB level in CD-1 mouse brain cortex by immunoassay; format: functional, organism-based

## Cc1nc(-c2cnn(C)c2-c2ccc(C(F)(F)F)cn2)c2c(N3CCC3)ncnn12 [PF-05180999]
Rattus norvegicus [1]
  Activity: Non-Toxic
[2]
  half-life: 4.1 h
Canis familiaris
  Activity: Non-Toxic
Cytochrome P450 2C9
  TDI: Not Active
[3]
  Vd: 3.94 L/kg
[4]
  Kp uu: 0.6
Rattus norvegicus [5]
  Activity: inactive
Mus musculus [6]
  fEC50: 116.3 nM
[7]
  Drug metabolism: Metabolite_Detected
[8]
  Vd: 2.89 L/kg
Mus musculus [9]
  Activity: 0.51%
Rattus norvegicus [10]
  Drug uptake(free): 3.1 nM
Rattus norvegicus [11]
  Drug uptake(free): 12.5 nM
Cytochrome P450 2B6
  inhibition (INH): Not Active
Mus musculus [12]
  Activity: inactive
